# A selection: hits, their analogues and other compounds. The true share with any hit is near 12%.
# Lmaj promast – reduces viability of Leishmania major promastigotes; 200,000 compounds, 9% hits; resazurin fluorescence viability; inhibition, % at 10 µM;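 also: promastigotes grown with compound for 44 hours at 28 °C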
# Rad51 HR inh – Rad51 (human) homologous recombination inhibition; hRad51 DNA strand exchange, fluorescence dequenching; inhibition, % at 10 µM; 200,000 compounds, 0.085% hits; Q06609;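 active = inhibition above 40% at the single screening dose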;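 also: 0% = DMSO control wells and 100% = blanks with heterologous ssDNA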
#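 material = hRad51 filaments on single-stranded DNA | reagent = Donor/quencher-labelled 47-bp dsDNA substrate | compound = 10 µM final, single point | schedule = strand-exchange reaction 15 min at room temperature | measured by = fluorescein emission 520 nm, excitation 485 nm | read-out basis = % inhibition versus plate control and blank means | benchmarks = plate controls and plate blanks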
# Wee1 degr inh – inhibitors of human Wee1 degradation; 220,000 compounds, 1.2% hits; reporter increase, % at 5 µM; P30291; HeLa Luc-Wee1K328M stability, luciferase luminescence; 100% = proteasome inhibitor MG132 effect; AID 1321;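 active = activation above the mean of all tested compounds plus 3 SD, set per screening run, cut at about 8.8% in these data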;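 also: cells exposed to compound for 20 h before luminescence read; 0% = DMSO alone and 100% = MG132 at 30 µM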
# Arbovirus anti – antivirals against arbovirus infection. inhibition, % at 10 µM. arbovirus infection cell-based antiviral screen. AID 1251. 200,000 compounds, 0.37% hits; in the data active = inhibition above about 30%
# CHOP inhibitor – CHOP inhibition in unfolded protein response | inhibition, % at 10 µM | CHO-K1 CHOP-promoter luciferase, tunicamycin-induced, 15-18 h | AID 2732 | 220,000 compounds, 3.8% hits;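 active = compounds that reduced the stress-induced luciferase reporter signal by more than about 70% of percent inhibition, limit read from the data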;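 also: 0% = tunicamycin plus vehicle and 100% = wells without tunicamycin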
# PKD1 inh – PKD1 (human) kinase inhibition. Q15139. PKD1 kinase fluorescence polarization assay. inhibition, % (no concentration beside the values). 200,000 compounds, 0.056% hits. AID 797
# Target sequence (Q15139 whole entry, looked up): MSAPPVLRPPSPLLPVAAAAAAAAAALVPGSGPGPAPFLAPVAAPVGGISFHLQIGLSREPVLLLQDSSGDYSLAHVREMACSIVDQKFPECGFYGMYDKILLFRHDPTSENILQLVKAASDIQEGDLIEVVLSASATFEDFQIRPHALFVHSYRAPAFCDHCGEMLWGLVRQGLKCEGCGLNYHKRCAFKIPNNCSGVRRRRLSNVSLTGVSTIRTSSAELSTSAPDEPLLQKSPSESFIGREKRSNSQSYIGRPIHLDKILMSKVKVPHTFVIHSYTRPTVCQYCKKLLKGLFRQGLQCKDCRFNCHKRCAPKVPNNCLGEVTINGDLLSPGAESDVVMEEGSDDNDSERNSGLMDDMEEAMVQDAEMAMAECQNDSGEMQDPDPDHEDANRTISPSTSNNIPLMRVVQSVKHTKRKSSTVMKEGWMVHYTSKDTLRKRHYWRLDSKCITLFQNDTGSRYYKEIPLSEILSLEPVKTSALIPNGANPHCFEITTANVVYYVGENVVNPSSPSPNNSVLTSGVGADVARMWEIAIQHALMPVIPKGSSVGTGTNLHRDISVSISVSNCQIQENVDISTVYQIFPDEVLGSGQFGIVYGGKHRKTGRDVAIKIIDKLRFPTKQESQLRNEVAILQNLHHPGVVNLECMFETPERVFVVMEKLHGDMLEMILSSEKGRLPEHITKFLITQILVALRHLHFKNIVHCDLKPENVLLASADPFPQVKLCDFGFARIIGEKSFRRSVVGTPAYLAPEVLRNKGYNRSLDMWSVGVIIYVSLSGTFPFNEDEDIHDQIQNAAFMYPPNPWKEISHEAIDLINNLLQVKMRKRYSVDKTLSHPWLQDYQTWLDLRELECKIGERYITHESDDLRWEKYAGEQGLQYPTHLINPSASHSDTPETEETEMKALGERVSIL
# The depositor's hits bear a star; i = inactive; nt = no result given. Rule as the data show it, unless noted: active = inhibition above about 50%; inactive = the rest.
SMILES,Lmaj promast,Rad51 HR inh,Wee1 degr inh,Arbovirus anti,CHOP inhibitor,PKD1 inh
Cc1ccc(NC(=S)NC(NC(=O)c2ccccc2)C(Cl)(Cl)Cl)c(C)c1 (stereo unspecified),96.2*,-1.2,-3.0,-17.3,55.2,-11.1
O=C(Nc1ccccc1-c1ccccc1)C(=O)Nc1ccccc1-c1ccccc1,nt,-4.1,0.3,nt,2.8,nt
COc1cc(CNCCO)cc(Br)c1OCc1cccs1,87.8*,7.4,-1.3,-7.8,0.2,-6.6
COc1ccc(C(=O)NCC(=O)OCC(=O)c2ccc3c(c2)NC(=O)CO3)cc1,-4.8,-3.4,1.6,3.4,10.1,-4.2
CCN(Cc1cc(=O)[nH]c2ccccc12)C(=O)c1ccc(C)cc1,nt,-3.4,2.3,nt,6.1,nt
COc1cc2cc(C)c(SCC(=O)N3CCN(C(=O)c4ccco4)CC3)nc2cc1OC,nt,20.7,5.6,nt,16.4,nt
Cc1[nH]n(-c2ccc(F)cc2)c(=O)c1/C=N/c1sc2c(c1C#N)CCCC2,-12.0,-4.5,1.7,7.7,90.4*,-3.6
O=C(N/N=C/C=C\c1ccc([N+](=O)[O-])cc1)c1cccnc1,nt,-11.8,0.5,nt,12.8,nt
COc1cc2cc(C(c3nnnn3C3CCCCC3)N(C)C3CCCCC3)c(=O)[nH]c2cc1OC (stereo unspecified),71.8*,2.0,6.1,-29.1,84.3*,2.7
N#CC1=C(N)Nc2ncnn2C1c1ccc([N+](=O)[O-])cc1 (stereo unspecified),nt,8.4,0.3,nt,-13.9,nt
COc1cc2c(=O)n(Cc3ccccc3)c(=O)n(CC(=O)NCc3ccco3)c2cc1OC,2.8,4.2,2.1,1.4,70.9*,-5.5
Cc1onc(-c2c(Cl)cccc2Cl)c1C(=O)N1CCN(c2ccccc2)CC1,95.6*,19.6,-0.5,-9.9,-12.0,2.8
COc1ccc(OC)c(-n2nnnc2SCC(=O)Nc2ccccc2N2CCOCC2)c1,21.5,nt,3.1,2.5,-0.6,-5.4
O=c1[nH]c(/C=C/c2cccc3ccccc23)nc2ccccc12,3.3,nt,3.9,-6.0,-25.9,-8.2
COc1ccc(S(=O)(=O)N2CCCC2C(=O)Nc2nc3c(s2)CCCC3)cc1 (stereo unspecified),89.7*,0.2,-0.6,3.9,54.5,-6.0
CCOC(=O)C1=C(NC(=S)NC(=O)c2ccccc2)c2ccccc2CC1C(C)C (stereo unspecified),19.6,2.5,-0.3,5.0,89.1*,-2.4
C=CCc1ccccc1OCC(O)CNC(C)C (stereo unspecified),2.5,-1.4,-1.0,0.0,9.1,-7.4
CN(C)/C=C(/C(=O)c1ccc(Cl)cc1)n1cncn1,-0.8,-8.9,-1.2,7.5,3.1,-1.0
O=C(COC(=O)CNC(=O)c1ccc(Cl)cc1Cl)Nc1ccc(N2CCOCC2)cc1,-5.5,6.5,3.9,3.6,-3.9,0.7
O=C(CSCc1ccc(Cl)cc1)Nc1ccc(S(=O)(=O)N2CCOCC2)cc1,87.6*,0.2,2.4,14.7,47.1,-14.2
CCNC(=S)Nc1scc(-c2ccccc2)c1C(=O)OCC,24.8,7.4,-0.2,3.3,-4.6,-6.4
CC1CN(C(=O)C2(C)CC2(Cl)Cl)CC(C)O1 (stereo unspecified),-5.6,nt,-2.4,0.0,-15.0,-9.0
C[C@@H]1C(=O)NC2=Nc3cccc(Cl)c3CN21,nt,nt,nt,nt,-16.9,nt
CCOc1ccc(OCc2cccc(C(=O)Nc3ccc(CN4CCCCC4)cc3)c2)cc1,96.2*,-1.6,-1.8,-38.1,61.4,-5.8
CCOc1ccc(Cc2nc(N)nc(N)n2)cc1,-5.7,6.6,6.9,-2.3,13.4,-5.6
SMILES,Lmaj promast,Rad51 HR inh,Wee1 degr inh,Arbovirus anti,CHOP inhibitor,PKD1 inh
O=C(N1CCOCC1)N1CCN(CC(O)COc2ccc3ccccc3c2)CC1 (stereo unspecified),-0.1,nt,-1.0,6.8,26.9,-10.6
CC1Cc2ccccc2N1C(=O)C1CCCCN1S(=O)(=O)c1ccccc1 (stereo unspecified),2.6,-6.0,-0.2,11.5,1.7,-12.1
CCOC(=O)c1n[nH]n(-c2cc(Cl)cc(Cl)c2)c1=O,nt,5.0,0.1,nt,15.3,nt
COC(=O)c1sccc1NC(=O)CC1C(=O)NCCN1C(=O)Nc1cc(Cl)ccc1OC (stereo unspecified),nt,-20.3,8.9*,nt,3.9,nt
CNCCOc1ccccc1-c1ccccc1,3.8,1.9,0.4,-0.1,4.0,-6.8
CCOC(=O)c1c(CSC(=N)N)n(C)c2cc(Br)c(OC(C)=O)cc12,nt,5.5,0.9,nt,8.5,nt
Cc1cc2cc(CN(Cc3cccs3)C(=S)NCc3ccco3)c(=O)[nH]c2cc1C,87.8*,-9.3,-1.6,-2.1,21.3,-6.2
COc1ccc(/C=N/Nc2nccnc2Cl)cc1,-3.6,4.9,0.0,-10.3,71.5*,-1.4
CCOC(=O)c1c(NC(=O)CSc2n[nH]c(CNc3ccccc3)n2)sc(C)c1C,24.4,-0.5,3.2,-12.4,91.3*,-0.1
O=S(=O)(Nc1ncccn1)c1ccc(-n2cnnn2)cc1,-5.3,11.7,0.8,-7.6,-3.9,-0.4
COc1ccc(N(CC(=O)Nc2ccc(S(=O)(=O)N3CCOCC3)cc2)S(=O)(=O)c2ccccc2)cc1,58.2*,4.8,1.9,-9.0,18.0,-6.2
COc1cccc(C2=CC(c3ccc(C)cc3)n3ncnc3N2)c1 (stereo unspecified),-5.5,-1.1,0.7,65.8*,35.7,-5.5
CCOC(=O)c1c(CSc2cccs2)n(C)c2cc(Br)c(O)c(CN(C)C)c12,22.3,-0.3,-3.7,2.2,6.1,-5.1
O=C(NC(NC(=S)Nc1c(Cl)cccc1Cl)C(Cl)(Cl)Cl)OCc1ccccc1 (stereo unspecified),98.4*,4.8,2.5,-24.6,-30.6,-10.8
COc1ccc(NC(=O)C(C/C=C(/C)Cl)C(C)=O)cc1 (stereo unspecified),-2.1,-6.8,-1.6,-7.2,17.1,16.8
O=C(N/N=C/c1cc(Br)ccc1O)c1ccccc1Cl,98.2*,6.5,-3.4,-27.7,50.1,-0.4
CC(=O)OCCCNc1cc(SCc2ccco2)c2nonc2c1[N+](=O)[O-],50.6*,-0.4,4.3,-38.4,21.8,-1.1
COc1ccc(-n2c(=O)c3ccccc3n(Cc3ccccc3F)c2=O)cc1OC,7.0,3.7,-0.5,9.6,19.9,-1.0
O=C(NC(=S)Nc1ccccn1)c1cccc([N+](=O)[O-])c1,nt,18.2,2.8,nt,-19.6,nt
COc1ccc(Nc2nc(NC(C)(C)C)nc(N3CCCC3)n2)c(OC)c1,95.8*,nt,0.1,13.4,83.7*,0.7
CCOC(=O)c1ccc(CNCc2ccc(Br)cc2)cc1,45.3,1.4,-0.7,3.6,51.3,4.8
Cc1cccc(N2CCN(CCNC(=O)c3cc4c(s3)CS(=O)(=O)C4)CC2)c1C,98.6*,1.5,-2.0,0.2,2.5,-3.4
CCc1ccc2c(c1)C(c1ccc(N3CCOCC3)cc1)=NNC(c1ccncc1)=N2,57.1*,2.5,-0.4,9.8,15.5,4.2
CC(Oc1ccc(Cl)cc1)C(=O)N/N=C/c1ccsc1 (stereo unspecified),-3.0,nt,4.0,-4.3,13.2,-3.6
